The results in this text go back to ChEMBL document CHEMBL3421565, “β-D-2'-C-Methyl-2,6-diaminopurine Ribonucleoside Phosphoramidates are Potent and Selective Inhibitors of Hepatitis C Virus (HCV) and Are Bioconverted Intracellularly to Bioactive 2,6-Diaminopurine and Guanosine 5'-Triphosphate Forms” (J Med Chem, 2015).

For series [1], the system named is Hepatocyte. The series can be described thus: Drug level in human primary hepatocytes treated with 50 uM Isopropyl 3-(2-(((S)-(((2R,3S,4R,5R)-5-(2,6-Diamino-9H-purin-9-yl)-3,4-dihydroxy-4-methyltetrahydrofuran-2-yl)methoxy)-(((S)-1-isopropoxy-1-oxopropan-2-yl)amino)phosphoryl)oxy)-phenyl)propanoate 15c(Sp) and Isopropyl 3-(2-(((R)-(((2R,3S,4R,5R)-5-(2,6-Diamino-9H-purin-9-yl)-3,4-dihydroxy-4-methyltetrahydrofuran-2-yl)methoxy)(((S)-1-isopropoxy-1-oxopropan-2-yl)amino)phosphoryl)oxy)phenyl)propanoate assessed as compound formation incubated for 4 hrs at 37 degC by LC-MS/MS method. The series is classed as ADME, cell-based. The gist of the method: (§1)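 Freshly plated primary human hepatocytes seeded at 1 × 10⁶ per well and acclimated overnight, then given 50 μM compound for 4 h at 37 °C. After two ice-cold PBS washes, extraction ran overnight at −20 °C in 70% methanol with 20 nM ddATP. Dried extracts went to LC–MS/MS for intracellular metabolites, as three replicates from one plate, ±SD.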

Series [2] in a line: Drug level in human HuH7 cells treated with 50 uM Ethyl 3-(2-(((R)-(((2R,3R,4R,5R)-5-(2,6-Diamino-9H-purin-9-yl)-3,4-dihydroxy-4-methyltetrahydrofuran-2-yl)methoxy)(((S)-1-ethoxy-1-oxopropan-2-yl)amino)phosphoryl)oxy)phenyl)-propanoate assessed as compound formation incubated for 4 hrs at 37 degC by LC-MS/MS method. It is filed as ADME, cell-based. The settings on record: huh-7, 4 h. In short, it runs like this: (§2)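 Huh-7 cells seeded at 1 × 10⁶ per well and exposed to 50 μM compound after attachment, 4 h at 37 °C. Cells washed twice with ice-cold PBS, then extracted overnight at −20 °C in 70% methanol containing 20 nM ddATP. Supernatants were dried and analysed by LC–MS/MS for parent nucleoside and its mono-, di- and triphosphates (pmol/10⁶ cells).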

Series [3] relates to Hepacivirus hominis. The series can be described thus: Inhibition of HCV C-terminal His-tagged NS5Bdelta21 enzyme assessed as induction of pausing at sites of AMP incorporation during NS5B-mediated RNA polymerization using [32P]-GpG primer, RNA template and rNTP nucleotide mix incubated for 120 mins by PAGE method. The gist of the method:
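Purified NS5BΔ21 (C-terminal His tag), 1 μM, at 30 °C with 1 μM 20-mer RNA template and 1 μM ³²P-GpG primer. Buffer was 40 mM Tris pH 7.5, 6 mM NaCl, 2 mM MgCl₂. Started with 10 μM NTP mix, 1 μM competing NTP and triphosphate inhibitor at 0–100 μM. Stopped at 120 min with EDTA/formamide. Products run on 20% denaturing PAGE and quantified; IC₅₀ calculated.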

For series [4], the system named is Hepatocyte. The series can be described thus: Drug level in human primary hepatocytes treated with 50 uM beta-D-2,6-diaminopurine nucleoside assessed as compound formation incubated for 4 hrs at 37 degC by LC-MS/MS method. The series is classed as ADME, cell-based. In short, it runs like this:
as §1

In series [5] the test system is Hepatocyte. The series can be described thus: Drug level in human primary hepatocytes treated with 50 uM Ethyl 3-(2-(((R)-(((2R,3R,4R,5R)-5-(2,6-Diamino-9H-purin-9-yl)-3,4-dihydroxy-4-methyltetrahydrofuran-2-yl)methoxy)(((S)-1-ethoxy-1-oxopropan-2-yl)amino)phosphoryl)oxy)phenyl)-propanoate assessed as compound formation incubated for 4 hrs at 37 degC by LC-MS/MS method. The series is classed as ADME, cell-based. In short, it runs like this:
as §1

A short description of series [6]: Drug level in human HuH7 cells treated with 50 uM beta-D-2,6-diaminopurine nucleoside assessed as compound formation incubated for 4 hrs at 37 degC by LC-MS/MS method. The series is classed as ADME, cell-based. As to conditions: huh-7, 4 h. In short, it runs like this:
as §2

Series [7] can be described thus: Drug level in human HuH7 cells treated with 50 uM Isopropyl 3-(2-(((S)-(((2R,3S,4R,5R)-5-(2,6-Diamino-9H-purin-9-yl)-3,4-dihydroxy-4-methyltetrahydrofuran-2-yl)methoxy)-(((S)-1-isopropoxy-1-oxopropan-2-yl)amino)phosphoryl)oxy)-phenyl)propanoate 15c(Sp) and Isopropyl 3-(2-(((R)-(((2R,3S,4R,5R)-5-(2,6-Diamino-9H-purin-9-yl)-3,4-dihydroxy-4-methyltetrahydrofuran-2-yl)methoxy)(((S)-1-isopropoxy-1-oxopropan-2-yl)amino)phosphoryl)oxy)phenyl)propanoate assessed as compound formation incubated for 4 hrs at 37 degC by LC-MS/MS method. It is filed as ADME, cell-based. As to conditions: huh-7, 4 h. In short, it runs like this:
as §2

The nature of series [8]: (§3) Inhibition of HCV C-terminal His-tagged NS5Bdelta21 enzyme assessed as reduction in NS5B-mediated RNA polymerization using [32P]-GpG primer, RNA template and rNTP nucleotide mix incubated for 120 mins by PAGE method. On the set-up: species or system Hepacivirus hominis. The gist of the method: (§4)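 Purified NS5BΔ21 (C-terminal His tag), 1 μM, at 30 °C with 1 μM 20-mer RNA template and 1 μM ³²P-GpG primer. Buffer was 40 mM Tris pH 7.5, 6 mM NaCl, 2 mM MgCl₂. Started with 10 μM NTP mix, 1 μM competing NTP and triphosphate inhibitor at 0–100 μM. Products run on 20% denaturing PAGE and quantified; IC₅₀ calculated.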

The subject of series [9] is Hepacivirus hominis. The description is as §3. In short, it runs like this:
as §4

Molecules are shown by their SMILES. Activity calls are given as the source filed them. The rule behind the calls is not given here.

One may read the IC50 as the concentration at which inhibition is half-maximal. `C[C@@]1(O)[C@H](O)[C@@H](COP(=O)(O)OP(=O)(O)OP(=O)(O)O)O[C@H]1n1cnc2c(N)nc(N)nc21`: the Drug metabolism result (in the series with Hepatocyte [1]; in [2]; in the series on Hepatocyte [4]; in the series with Hepatocyte [5]; in series [6]; in [7]) was “metabolite_detected” each time. Besides, the inhibition entry with Hepacivirus hominis [3] is “Active”. For the same molecule, the half-inhibitory concentration (IC50) in series [8] was determined as 3.4 µM. Further, in the series with Hepacivirus hominis [9], the inhibition entry was “Dose-dependent effect”.
